Laboratory results: ChEMBL document CHEMBL5370658, “Development of First-in-Class Dual Sirt2/HDAC6 Inhibitors as Molecular Tools for Dual Inhibition of Tubulin Deacetylation” (J Med Chem, 2023)
Active and inactive are the calls of the source. The calls are words filed in the database; no cut-off is given here.

Legend:
MCF7 = assay: Cytotoxicity against human MCF7 cells assessed as inhibition of cell growth at 50 uM incubated for 72 hrs by MTT assay relative to control; format: functional
HGC-27 = assay: Cytotoxicity against human HGC-27 cells assessed as inhibition of cell growth at 50 uM incubated for 72 hrs by MTS assay relative to control; format: functional
[1] = Cytotoxicity against human W1 Ovarian cancer cells assessed as inhibition of cell growth at 50 uM incubated for 72 hrs by MTT assay relative to control; format: functional
[2] = Cytotoxicity against human PC-3M-luc cells assessed as inhibition of cell growth at 50 uM incubated for 72 hrs by MTS assay relative to control; format: functional
PC-3M-luc = details: Homo sapiens, dose 20.0 µM, time 5.0 hrs
[3] = molecular target: T1, NAD-dependent protein deacetylase sirtuin-3, mitochondrial (Homo sapiens, UniProt Q9NTG7); assay: Inhibition of recombinant human Sirt3 (118 to 395 residues) expressed in Escherichia coli BL21 Star (DE3) using ZMAL as substrate incubated for 4 hrs in presence of NAD+ by trypsin based fluorescence analysis
T1 sequence (Q9NTG7 whole entry): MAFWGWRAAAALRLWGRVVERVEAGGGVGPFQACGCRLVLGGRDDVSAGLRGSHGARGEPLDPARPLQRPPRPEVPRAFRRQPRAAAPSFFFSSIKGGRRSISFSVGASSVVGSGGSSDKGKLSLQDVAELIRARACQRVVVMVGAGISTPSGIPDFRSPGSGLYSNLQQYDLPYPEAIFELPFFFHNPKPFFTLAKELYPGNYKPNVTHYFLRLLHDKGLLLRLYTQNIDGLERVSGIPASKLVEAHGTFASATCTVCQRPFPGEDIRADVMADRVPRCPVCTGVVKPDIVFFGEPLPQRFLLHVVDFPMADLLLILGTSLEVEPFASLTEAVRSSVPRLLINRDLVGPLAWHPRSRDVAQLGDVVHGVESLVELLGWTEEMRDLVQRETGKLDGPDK
In short: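 Human Sirt1 (134–747) or Sirt3 (118–395) expressed in E. coli, purified by Strep-Tactin and size exclusion. Assay with ZMAL (10.5 µM final) in Tris buffer pH 8.0, 5% DMSO, at 37 °C. Started with NAD+ (500 µM final). Conversion set to 15–30%.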

[4] = molecular target: T2, NAD-dependent protein deacetylase sirtuin-2 (Homo sapiens) (UniProt Q8IXJ6); assay: Inhibition of recombinant human Sirt2 (56 to 356 residues) expressed in Escherichia coli BL21 Star (DE3) mediated demyristoylation activity using ZMML as substrate at 10 uM incubated for 4 hrs in presence of NAD+ by trypsin based fluorescence analysis relative to control
T2 sequence (whole entry): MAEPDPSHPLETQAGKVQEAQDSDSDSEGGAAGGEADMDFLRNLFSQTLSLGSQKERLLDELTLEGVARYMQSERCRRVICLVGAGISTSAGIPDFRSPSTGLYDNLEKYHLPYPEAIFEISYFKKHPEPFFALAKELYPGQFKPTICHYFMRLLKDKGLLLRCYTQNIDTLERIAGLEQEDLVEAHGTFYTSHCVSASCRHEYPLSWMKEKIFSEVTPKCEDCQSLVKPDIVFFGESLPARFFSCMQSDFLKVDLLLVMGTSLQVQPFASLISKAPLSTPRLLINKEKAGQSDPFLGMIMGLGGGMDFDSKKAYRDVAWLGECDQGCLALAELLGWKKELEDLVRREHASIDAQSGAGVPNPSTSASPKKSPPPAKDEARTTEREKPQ

IC50 [3] [µM]	inhibition [4] [%]	Structure (SMILES)	inhibition at 50 µM (MCF7) [%]	inhibition at 50 µM (HGC-27) [%]	inhibition at 50 µM [1] [%]	inhibition at 50 µM [2] [%]	inhibition (PC-3M-luc)
		Cc1cc(C)nc(SCC(=O)Nc2ncc(Cc3cccc(OCc4cn(CCOCCOCCOCCOCCC(=O)Nc5ccc(C(=O)NCc6ccc(C(=O)NO)cc6)cc5)nn4)c3)s2)n1	< 20	< 20	< 20	< 20	Active
> 100		COCCn1cc(COc2cccc(Cc3cnc(NC(=O)CSc4nc(C)cc(C)n4)s3)c2)nn1					
		Cc1cc(C)nc(SCC(=O)Nc2ncc(Cc3cccc(OCc4cn(Cc5ccccc5)nn4)c3)s2)n1				< 20	
		Cc1cc(C)nc(SCC(=O)Nc2ncc(Cc3cccc(OCc4cn(CCOCCOCCOCCOCCOCCOCCOCCOCCOCCOCCC(=O)Nc5ccc(C(=O)NCc6ccc(C(=O)NO)cc6)cc5)nn4)c3)s2)n1	< 20	< 20	< 20	< 20	Active
		Cc1cc(C)nc(SCC(=O)Nc2ncc(Cc3cccc(OCc4cn(CCOCCOCCOCCOCCC(=O)Nc5ccc(C(=O)NCCCCCCC(=O)NO)cc5)nn4)c3)s2)n1	< 20		< 20	< 20	Active
	18	O=C(CCCCCCC(=O)Nc1ccccc1)NO					
